According to ChEMBL document CHEMBL5252537, “Usnic Acid Benzylidene Analogues as Potent Mechanistic Target of Rapamycin Inhibitors for the Control of Breast Malignancies” (J Nat Prod, 2017):
Activity calls are given as the source filed them. The calls are words filed in the database; no cut-off is given here.

Legend:
[1] = system: BT-474; test: Antiproliferative activity against human BT-474 cells incubated for 72 hrs by MTT assay; assay type: functional, cell-based; details: BT-474, 72 h
Procedure, shortened: (§1)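 Cells seeded at 5 × 10^3/well and allowed to attach overnight, then washed with PBS. Compound diluted from 10 mM DMSO stock into medium (100 ng/mL HGF added for c-Met-expressing cells), in triplicate, 72 h at 37 °C. MTT added for 4 h, formazan dissolved in DMSO, absorbance read at 570 nm. Cell numbers taken from a standard curve; IC50 calculated.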

[2] = target: Serine/threonine-protein kinase mTOR (Homo sapiens) (UniProt P42345); test: In vivo inhibition of mTOR in human MCF7 cells xenografted in athymic nude mouse assessed as downregulation of phosphorylated S6K level at 10 mg/kg, ip
[3] = system: MCF7; test: Inhibition of colony formation in human MCF7 cells assessed as reduction in colony diameter at 0.2 uM incubated for 8 days by inverted phase contrast microscopic analysis (reference value: 50 micrometer); assay type: functional; details: time 8 day
Procedure, shortened: (§2)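 Soft agar assay: 5 × 10^3 MCF-7 cells per well in a cell/agar matrix layered over a base agar layer. Overlaid with 10% serum medium containing 0.2 or 0.6 μM compound, or DMSO. Colonies photographed under inverted phase-contrast microscopy after 8 days. Matrix then solubilized, MTT added (4 h, 37 °C), detergent added, A570 read. Growth normalized to DMSO.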

[4] = target: Serine/threonine-protein kinase mTOR (Homo sapiens) (UniProt P42345); test: Inhibition of mTOR in human […] cells assessed as reduction in phosphorylated 4E-BP1 level at 0.25 to 0.5 uM by Western blot analysis; assay type: cell-based; details: MCF7, dose 0.25-0.5 µM
Procedure, shortened: (§3)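 Cells seeded at 5 × 10^5 per 100 mm dish and allowed to attach overnight. Treated with compound or DMSO for 72 h (HGF 100 ng/mL added for MDA-MB-231). Lysed in RIPA buffer with protease inhibitors. 30 μg protein run on SDS-PAGE, transferred to PVDF, blocked in 5% BSA/TBST. Primary antibodies overnight at 4 °C, HRP secondary antibodies, chemiluminescent detection.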

[5] = system: MCF7; test: Induction of autophagy in human MCF7 cells assessed as autophagic vacuoles by microscopic analysis; assay type: functional, cell-based
Procedure, shortened: (§4)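 Cells of each line treated with compound and examined by light microscopy for autophagic vacuoles, compared with control cells.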

[6] = system: MCF7; test: Induction of autophagy in human MCF7 cells assessed as increase in LC3 level at 0.4 to 0.8 uM by Western blotting analysis; assay type: functional, cell-based; details: dose 0.4-0.8 µM; procedure, shortened: as §3
[7] = system: MDA-MB-468; test: Induction of autophagy in human MDA-MB-468 cells assessed as autophagic vacuoles by microscopic analysis; assay type: functional, cell-based; procedure, shortened: as §4
[8] = target: Serine/threonine-protein kinase mTOR (Homo sapiens) (UniProt P42345); test: Inhibition of mTOR in human […] cells assessed as reduction in p-S6K level at 0.25 to 0.5 uM by Western blot analysis; assay type: cell-based; details: MCF7, dose 0.25-0.5 µM; procedure, shortened: as §3
[9] = Toxicity in athymic nude mouse xenografted with human MDA-MB-231/GFP cells at 10 mg/kg, ip measured after 34 days post inoculation; details: in vivo, 816 h
[10] = system: SK-BR-3; test: Antiproliferative activity against human SK-BR-3 cells incubated for 72 hrs by MTT assay; assay type: functional, cell-based; details: SK-BR-3, 72 h; procedure, shortened: as §1
[11] = system: MDA-MB-231; test: Induction of autophagy in human MDA-MB-231 cells assessed as increase in LC3 level at 0.4 to 0.8 uM by Western blotting analysis; assay type: functional, cell-based; details: dose 0.4-0.8 µM; procedure, shortened: as §3
[12] = system: T47D; test: Antiproliferative activity against human T47D cells incubated for 72 hrs by MTT assay; assay type: functional, cell-based; procedure, shortened: as §1
[13] = system: MDA-MB-231; test: Induction of autophagy in human MDA-MB-231 cells assessed as autophagic vacuoles by microscopic analysis; assay type: functional, cell-based; procedure, shortened: as §4
[14] = Toxicity in athymic nude mouse xenografted with human MCF7 cells at 10 mg/kg, ip measured after 75 days post inoculation; details: in vivo, 1800 h
[15] = system: MCF7; test: Inhibition of colony formation in human MCF7 cells at 0.6 uM incubated for 8 days by inverted phase contrast microscopic analysis; assay type: functional; details: MCF7, 192 h, time 8 day; procedure, shortened: as §2
[16] = system: MDA-MB-231; test: Antiproliferative activity against human MDA-MB-231 cells incubated for 72 hrs by MTT assay; assay type: functional, cell-based; details: MDA-MB-231, 72 h; procedure, shortened: as §1
[17] = target: Serine/threonine-protein kinase mTOR (Homo sapiens) (UniProt P42345); test: In vivo inhibition of mTOR in human MDA-MB-231/GFP cells xenografted in athymic nude mouse assessed as downregulation of phosphorylated 4E-BP1 level at 10 mg/kg, ip
[18] = system: MDA-MB-231; test: Induction of autophagy in human MDA-MB-231 cells assessed as increase in beclin-1 level at 0.4 to 0.8 uM by Western blotting analysis; assay type: functional, cell-based; details: dose 0.4-0.8 µM; procedure, shortened: as §3
[19] = system: MDA-MB-231; test: Antitumor activity against human MDA-MB-231/GFP cells xenografted in athymic nude mouse assessed as inhibition of tumor growth at 10 mg/kg, ip administered for 3 weeks; design: scale not given: the % may be the effect or the level left
[20] = system: MCF7; test: Antitumor activity against human MCF7 cells xenografted in athymic nude mouse assessed as inhibition of tumor growth at 10 mg/kg, ip administered for 3 weeks; design: scale not given: the % may be the effect or the level left
[21] = system: BT-474; test: Induction of autophagy in human BT-474 cells assessed as autophagic vacuoles by microscopic analysis; assay type: functional, cell-based; procedure, shortened: as §4
[22] = system: MDA-MB-231; test: Anti-invasive activity in human MDA-MB-231 cells after 24 hrs […]; assay type: functional, cell-based; details: MDA-MB-231, 24 h
[23] = system: MCF7; test: Antitumor activity against human MCF7 cells xenografted in athymic nude mouse assessed as reduction in mean tumor volume at 10 mg/kg, ip measured after 75 days post inoculation (reference value: 1093 +/- 185 mm3); details: time 75 day
[24] = Toxicity in athymic nude mouse xenografted with human MDA-MB-231/GFP cells assessed as reduction in body weight at 10 mg/kg, ip measured after 34 days post inoculation; details: in vivo, 816 h
[25] = Toxicity in athymic nude mouse xenografted with human MCF7 cells assessed as reduction in body weight at 10 mg/kg, ip measured after 75 days post inoculation; details: in vivo, 1800 h
[26] = system: SK-BR-3; test: Induction of autophagy in human SK-BR-3 cells assessed as autophagic vacuoles by microscopic analysis; assay type: functional, cell-based; procedure, shortened: as §4
[27] = system: T47D; test: Induction of autophagy in human T47D cells assessed as autophagic vacuoles by microscopic analysis; assay type: functional, cell-based; procedure, shortened: as §4
[28] = system: MDA-MB-231; test: Antitumor activity against human MDA-MB-231/GFP cells xenografted in athymic nude mouse assessed as reduction in mean tumor volume at 10 mg/kg, ip measured after 34 days post inoculation (reference value: 1835 +/- 251 mm3); details: time 34 day
[29] = system: MDA-MB-468; test: Antiproliferative activity against human MDA-MB-468 cells incubated for 72 hrs by MTT assay; assay type: functional, cell-based; details: MDA-MB-468, 72 h; procedure, shortened: as §1
[30] = system: MCF7; test: Inhibition of colony formation in human MCF7 cells at 0.2 uM incubated for 8 days by inverted phase contrast microscopic analysis; assay type: functional; details: MCF7, 192 h, time 8 day; procedure, shortened: as §2

IC50 [1]: 390 nM
inhibition [2]: Active
inhibition [4]: Active
inhibition [8]: Active
IC50 [10]: 400 nM
IC50 [12]: 330 nM
IC50 [16]: 320 nM
inhibition [17]: Active
IC50 [22]: 420 nM
IC50 [29]: 350 nM
Structure (SMILES): CC(=O)C1=C(O)C=C2Oc3c(C(=O)/C=C/c4ccc(OC(F)(F)F)cc4)c(O)c(C)c(O)c3[C@]2(C)C1=O
Activity [3]: 370 um
Activity [5]: Active
Activity [6]: Active
Activity [7]: Active
Activity [9]: Non-Toxic
Activity [11]: Active
Activity [13]: Active
Activity [14]: Non-Toxic
inhibition at 0.6 µM [15]: 75.3%
Activity [18]: Active
Activity [19]: 62.3%
Activity [20]: 64.8%
Activity [21]: Active
Activity [23]: 385 mm3
Activity [24]: Non-Toxic
Activity [25]: Non-Toxic
Activity [26]: Active
Activity [27]: Active
Activity [28]: 692 mm3
inhibition at 0.2 µM [30]: 22.9%
